Data set [1] can be described thus: Blood level-time course of AEPU and its metabolites after oral dosing in mice. It counts as in vivo, male swiss webster mice.
A short description of data set [2]: In vivo metabolism study of AEPU, rat urine by LC-MS. Details: species or system rat (Sprague Dawley). The conditions noted are these: rats, oral 10 mg/kg AEPU, urine 24 h after treatment.
The next data set concerns the target T1, Human sEH (Homo sapiens, UniProt P34913).
T1 sequence (P34913 1-555): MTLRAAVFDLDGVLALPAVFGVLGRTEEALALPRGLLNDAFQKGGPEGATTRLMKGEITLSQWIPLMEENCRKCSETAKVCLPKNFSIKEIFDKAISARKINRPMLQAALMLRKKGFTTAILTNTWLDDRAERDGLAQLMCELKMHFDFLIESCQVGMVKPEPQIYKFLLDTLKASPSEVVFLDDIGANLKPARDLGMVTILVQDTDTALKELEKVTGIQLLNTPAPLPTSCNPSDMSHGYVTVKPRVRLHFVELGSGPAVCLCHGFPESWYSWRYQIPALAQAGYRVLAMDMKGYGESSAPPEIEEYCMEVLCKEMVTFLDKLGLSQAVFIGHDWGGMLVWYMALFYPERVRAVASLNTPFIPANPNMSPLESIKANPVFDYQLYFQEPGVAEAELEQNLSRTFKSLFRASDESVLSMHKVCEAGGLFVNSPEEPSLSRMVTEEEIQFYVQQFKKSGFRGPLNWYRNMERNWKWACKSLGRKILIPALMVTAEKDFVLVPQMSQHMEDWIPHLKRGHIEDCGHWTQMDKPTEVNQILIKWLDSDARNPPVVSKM
As to the kind of experiment: sEH activity assay. Particulars: fluorescent assay for sEH inhibition, from Table 3 (human and mouse sEH). It counts as biochemical.

Another data set has as its system CYP3A4. As to the kind of experiment: Recombinant human CYPs incubation, CYP3A4. The data set is classed as in vitro ADME. Particulars: 1 μM AEPU, 20 pmol/ml CYP, 30 min. The essentials: (§1)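 Recombinant human CYPs (20 pmol/ml) with 1 μM test compound in 100 mM sodium phosphate pH 7.4, preincubated 5 min at 37 °C. NADPH-generating system added; incubated 0 and 30 min. Stopped with 200 nM internal standard in methanol; LC-MS/MS. Metabolites compared as response-area ratio to internal standard.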

Another data set deals with CYP 3A4. The data set is classed as in vitro ADME, human. The conditions noted are these: 10 uM ketoconazole, 30 min, 37°C.
The conditions of data set [3]: animal models; cited from earlier work.
For data set [4] the following is noted: 5 mg/kg for mouse and rat, 0.3 mg/kg for dog; cited from earlier work.
Data set [5] is classed as in vitro ADME, rat, human. The conditions noted are these: incubated in vitro without NADPH.
A further data set relates to CYP2D6. Briefly: Recombinant human CYPs incubation, CYP2D6. The data set is classed as in vitro ADME. Particulars: 1 μM AEPU, 20 pmol/ml CYP, 30 min. The essentials:
as §1

The subject of a further data set is sEH. Particulars: cited from earlier work.

In the case of `O=C(O)CCNC(=O)NC12CC3CC(CC(C3)C1)C2` [M15, 3-(3-adamantyl-ureido)-propanoic acid], the “blood level 6 hours post administration” value in data set [1] (oral 10 mg/kg AEPU, mouse whole blood, 6 hours) is recorded as “under the detection limitation”. For the same molecule, in data set [2], the “occurrence in rat urine” value was “major metabolite”.
For `CCOCCOCCOCCCCCNC(=O)NC12CC3CC(CC(O)(C3)C1)C2` [M2], the “potency lower compared to AEPU” value at Human sEH is 30–100 fold.
For the molecule `CCOCCOCCOCCCCCNC(=O)NC12CC3CC(CC(C3)C1)C2` [AEPU, 1-adamantan-1-yl-3-(5-(2-(2-ethoxyethoxy)ethoxy)pentyl)urea], in the data set on CYP3A4, the “role of CYP3A4 in the in vitro metabolism of AEPU” value is “major enzyme”. Further, the “metabolism of AEPU in human liver S9 fraction with ketoconazole” value in the data set on CYP 3A4 was “ceased”. Also, the “blood level of AEPU through the whole time course” value in data set [3] was “undetectable”. Further, in data set [4], the “area under curve after oral administration, comparison of species” value was “largest area under curve for dog, and then rat, while under detection limitation for mouse”. For the same molecule, the “metabolite formation in vitro without NADPH” value in [5] was “failed to generate metabolites”. In addition, in data set [1] (oral 10 mg/kg, multiple metabolites observed after 30 minutes), the “metabolism in vivo (in words)” value is listed as “metabolized rapidly”. For the same molecule, the “role of CYP2D6 in the in vitro metabolism of AEPU” value in the data set with CYP2D6 is reported as “minor enzyme”.
`O=C(O)CCCNC(=O)NC12CC3CC(CC(C3)C1)C2` [4-(3-adamantan-1-yl-ureido)butanoic acid]: in the data set with sEH, the “inhibitory potency on sEH (in words)” value is listed as “very weak”.

The values above are taken from article PMC4656071 (Biochemical pharmacology, 2015).
